Laboratory results: ChEMBL document CHEMBL1137668, “Activities of several classes of acyclic nucleoside phosphonates against camelpox virus replication in different cell culture models” (Antimicrob Agents Chemother, 2007)
pEC50: −log10 of the molar value.

Experiments:
Camelpox virus [1] = test: Antiviral activity against Camelpox virus CML1 infected in HEL299 cells assessed as inhibition of virus-induced cytopathic effect after 6 days by Giemsa staining; format: functional, organism-based; settings: CML1, HEL 299, 144 h
Camelpox virus [2] = test: Antiviral activity against Camelpox virus CML14 infected in HEL299 cells assessed as inhibition of virus-induced cytopathic effect after 6 days by Giemsa staining; format: functional, organism-based; settings: CML14, HEL 299, 144 h
[3] = Cytotoxicity against HEL299 cells after 4 days by Z1 Coulter counting analysis; format: cell-based, HEL 299; settings: human, HEL299 cells
Procedure, shortened: (§1)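 Cell growth inhibition: HEL cells were seeded at 3.5 × 10³ per well and PHKs at 5 × 10³ per well. Serial dilutions were added in duplicate after 1 day (HEL) or 3 days (PHK). After 4 days with compound, cells were trypsinized and counted with a Coulter counter (8 μm lower limit). CC50 is the concentration reducing growth by 50%, mean ± SD of at least two experiments.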

[4] = Selectivity index, ratio of CC50 for HEL299 cells to EC50 for Camelpox virus CML1 infected in HEL299 cells; format: toxicity, cell-based, HEL 299; settings: human, HEL299 cells; read-out: Ratio CC50/IC50
[5] = Selectivity index, ratio of CC50 for HEL299 cells to EC50 for Camelpox virus CML14 infected in HEL299 cells; format: toxicity, cell-based, HEL 299; settings: human, HEL299 cells; read-out: Ratio CC50/IC50
Camelpox virus [6] = test: Antiviral activity against Camelpox virus CML1 infected in human PHK assessed as inhibition of virus-induced cytopathic effect after 6 days by Giemsa staining; format: functional, organism-based; settings: CML1, 144 h
Camelpox virus [7] = test: Antiviral activity against Camelpox virus CML14 infected in human PHK assessed as inhibition of virus-induced cytopathic effect after 6 days by Giemsa staining; format: functional, organism-based; settings: CML14, 144 h
[8] = Cytotoxicity against human PHK after 4 days by Z1 Coulter counting analysis; settings: PHK cells; procedure, shortened: as §1
[9] = Selectivity index, ratio of CC50 for human PHK to EC50 for Camelpox virus CML1 infected in human PHK
[10] = Selectivity index, ratio of CC50 for human PHK to EC50 for Camelpox virus CML14 infected in human PHK
Camelpox virus [11] = test: Antiviral activity against Camelpox virus CML1 infected in HEL299 cells assessed as reduction in viral titer after 6 days postinfection by virus yield reduction assay; format: functional; settings: HEL 299

| SMILES | pEC50 (Camelpox virus [1]) | pEC50 (Camelpox virus [2]) | CC50 at 96 h [3] | selectivity ratio [4] | selectivity ratio [5] | pEC50 (Camelpox virus [6]) | pEC50 (Camelpox virus [7]) | CC50 at 96 h [8] | Ratio CC50/IC50 [9] | Ratio CC50/IC50 [10] | Activity (Camelpox virus [11]) |
| --- | --- | --- | --- | --- | --- | --- | --- | --- | --- | --- | --- |
| Nc1ncnc2c1ncn2CCOCP(=O)(O)O [ADEFOVIR] | < 3.74 | < 3.74 | 211 µM | < 1 | < 1 | 3.79 | < 3.74 | 76 µM | 0.5 | <0.4 |  |
| C[C@@H](O)[C@H](Nc1nc(N)nc2c1ncn2CCOCP(=O)(O)O)C(=O)O | 3.95 | 3.95 | 39 µM | 0.3 | 0.3 | < 3.89 | < 3.89 | 19 µM | <0.2 | <0.2 |  |
| Nc1nc(NC(CC(=O)O)C(=O)O)c2ncn(CCOCP(=O)(O)O)c2n1 (racemic) | 4.32 | 4.34 | 20 µM | 0.4 | 0.4 | < 3.91 | < 3.91 | 16 µM | <0.1 | <0.1 |  |
| Nc1cc(OCCOCP(=O)(O)O)nc(N)n1 | < 3.72 | < 3.72 | 66 µM | < 0.3 | < 0.3 | 4.31 | 4.27 | 4 µM | 0.1 | 0.1 |  |
| Nc1nc(NCCS(=O)(=O)O)c2ncn(CCOCP(=O)(O)O)c2n1 | < 3.90 | < 3.90 | 258 µM | < 2 | < 2 | < 3.90 | < 3.90 | 102 µM | <1 | <1 |  |
| Nc1nc(NCCOCP(=O)(O)O)c2ncn(CCOCP(=O)(O)O)c2n1 | < 3.93 | < 3.93 |  |  |  | < 3.93 | < 3.93 |  |  |  |  |
| C[C@H](O)[C@H](Nc1nc(N)nc2c1ncn2CCOCP(=O)(O)O)C(=O)O | 4.20 | 4.15 | 56 µM | 1 | 1 | < 3.89 | < 3.89 | > 16 µM | <0.1 | <0.1 |  |
| Nc1nc(NCCCC(=O)O)c2ncn(CCOCP(=O)(O)O)c2n1 | < 3.87 | < 3.87 | 282 µM | < 2 | < 2 | < 3.87 | < 3.87 | > 134 µM | 1 | 1 |  |
| CC(C)CC(Nc1nc(N)nc2c1ncn2CCOCP(=O)(O)O)C(=O)O (racemic) | 4.28 | 4.35 | 12 µM | 0.2 | 0.3 | 4.11 | 4.06 | 8 µM | 0.1 | 0.1 |  |
| Nc1nc(N)c(Br)c(OCCOCP(=O)(O)O)n1 | < 3.81 | < 3.81 | 52 µM | < 0.3 | < 0.3 | < 3.81 | < 3.81 |  |  |  |  |
| Nc1nc(NC(Cc2ccccc2)C(=O)O)c2ncn(CCOCP(=O)(O)O)c2n1 (racemic) | < 3.94 | < 3.94 | 101 µM | < 1 | < 1 | < 3.94 | < 3.94 | 27 µM | <0.2 | <0.2 |  |
| CN(C)c1ncnc2c1ncn2CCOCP(=O)(O)O | 4.53 | 4.61 | 22 µM | 1 | 1 | 5.07 | 4.96 | 1 µM | 0.1 | 0.1 |  |
| Nc1nc(N)c2ncn(CCOCP(=O)(O)O)c2n1 [PMEDAP] | < 3.76 | < 3.76 | 100 µM | < 1 | < 1 | 4.03 | 4.20 | 8 µM | 0.1 | 0.1 |  |
| Nc1nc(NCCP(=O)(O)O)c2ncn(CCOCP(=O)(O)O)c2n1 | < 3.90 | < 3.90 | 43 µM | < 0.3 | < 0.3 | < 3.90 | < 3.90 | 59 µM | <0.5 | <0.5 |  |
| NC1=NC(OC[C@@H]2CP(=O)(O)CO2)=CC(N)N1O (some centres undefined) | 5.28 | 5.12 | 147 µM | 28 | 19 | 4.79 | 4.74 | 43 µM | 3 | 2 |  |
| Nc1nc(N(CC(=O)O)CC(=O)O)c2ncn(CCOCP(=O)(O)O)c2n1 | < 3.91 | < 3.91 | > 124 µM | 1 |  | < 3.91 | < 3.91 | > 124 µM | 1 | 1 |  |
| Nc1nc2c(ncn2CCOCP(=O)(O)O)c(=O)[nH]1 [GS-438] | 5.48 | 5.26 | 1 µM | 0.3 | 0.2 | 5.54 | 5.36 | 0.3 µM | 0.1 | 0.1 |  |
| Nc1nc(Cl)c2ncn(CCOCP(=O)(O)O)c2n1 | 5.16 | 5.03 | 8 µM | 1 | 1 | 5.10 | 4.80 | 1 µM | 0.2 | 0.1 |  |
| C[C@@H](Cn1cnc2c(N)ncnc21)OCP(=O)(O)O | < 3.75 | < 3.75 | > 176 µM | 1 |  | < 3.75 | < 3.75 | > 176 µM | 1 | 1 |  |
| Cc1nc(N)nc2c1ncn2CCOCP(=O)(O)O | < 3.76 | < 3.76 | > 174 µM | 1 |  | < 3.76 | < 3.76 | > 70 µM | 0.4 | 0.4 |  |
| Nc1nc(NCS(=O)(=O)O)c2ncn(CCOCP(=O)(O)O)c2n1 | 5.72 | 5.72 | 2 µM | 1 | 1 | 5.43 | 5.31 | 0.1 µM | 0.03 | 0.03 |  |
| Nc1nc(NC(CO)C(=O)O)c2ncn(CCOCP(=O)(O)O)c2n1 (racemic) | 4.26 | 4.25 | 3 µM | 0.1 | 0.1 | 4.09 | 4.03 | 2 µM | 0.03 | 0.03 |  |
| CC(O)C(Nc1nc(N)nc2c1ncn2CCOCP(=O)(O)O)C(=O)O (racemic) | 4.36 | 4.54 | 9 µM | 0.2 | 0.3 | 4.32 | 4.15 | 2 µM | 0.04 | 0.03 |  |
| CC(C)(C)C(=O)OCOP(=O)(COC(CO)Cn1cnc(N)nc1=O)OCOC(=O)C(C)(C)C (centres undefined) | 7.70 | 7.70 | 5 µM | 250 | 250 | 6.22 | 6.52 | 1 µM | 2 | 4 | Dose-dependent effect |
| Nc1nc(NCCC(=O)O)c2ncn(CCOCP(=O)(O)O)c2n1 | < 3.86 | < 3.86 | 294 µM | < 2 | < 2 | < 3.86 | < 3.86 | 258 µM | <2 | <2 |  |
